# High-throughput results: PubChem BioAssay, Broad Institute
# E-selectin induc: E-selectin induction in HUVECs, primary screen, imaging, HUVEC, immunofluorescence imaging, single point; normalized: neutral wells 0, TNF-alpha wells 100; activation, % at 7.58 µM; actives 0.37% (n = 260,000);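 active means mean E-selectin-positive cell signal at least 10% of the positive control, reached in at least 60% of replicates, without over 20% cell loss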
# Target sequence (P16581 whole entry, looked up): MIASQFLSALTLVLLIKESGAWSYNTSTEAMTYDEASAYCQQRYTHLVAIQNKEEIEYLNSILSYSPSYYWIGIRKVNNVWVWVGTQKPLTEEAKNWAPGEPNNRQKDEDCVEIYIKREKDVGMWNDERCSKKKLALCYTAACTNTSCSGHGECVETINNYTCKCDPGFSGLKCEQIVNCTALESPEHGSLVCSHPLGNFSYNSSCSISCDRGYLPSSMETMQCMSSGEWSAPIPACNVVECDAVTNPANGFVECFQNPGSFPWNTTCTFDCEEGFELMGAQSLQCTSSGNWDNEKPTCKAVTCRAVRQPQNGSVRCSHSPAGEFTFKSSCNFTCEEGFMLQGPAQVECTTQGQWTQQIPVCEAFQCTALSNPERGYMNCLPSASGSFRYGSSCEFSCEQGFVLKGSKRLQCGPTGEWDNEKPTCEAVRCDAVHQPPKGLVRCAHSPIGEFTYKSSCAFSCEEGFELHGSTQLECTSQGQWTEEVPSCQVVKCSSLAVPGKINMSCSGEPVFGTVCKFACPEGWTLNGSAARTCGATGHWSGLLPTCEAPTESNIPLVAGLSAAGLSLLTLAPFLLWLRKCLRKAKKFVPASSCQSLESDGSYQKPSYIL
#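 Read-out: % PE-positive cells | Test system: HUVEC | Doses: One compound dose added by pin transfer | Buffer or medium: EGM-2 over gelatin coat | Signal: Immunofluorescence imaging | Benchmarks: TNF-alpha, DMSO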
# CFTR F508del cor: F508del CFTR correction, initial screen, CFBE line, single point. CFBE cells, YFP halide quenching; stimulated with forskolin plus potentiator P3; % fluorescence drop versus neutral controls. activity (quench increase), % at 7.58 µM. actives 0.36% (n = 350,000). AID 720511, 2013;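 active means mean added fluorescence quench of at least 8% versus neutral control, with both replicates also reaching 8%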;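 further: cells transiently co-express mutant CFTR-F508del with the halide-sensitive YFP; corrector assay measuring rescue of mutant channel to the surface after 24 h compound exposure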
# S100A4 inh HTS: inhibitors of S100A4-myosin IIA peptide binding, primary screen, biochemical, fluorescence polarization, TAMRA-MyoIIA peptide | Protein S100-A4 (Homo sapiens), P26447 | inhibition, % at 10.7 µM | actives 0.14% (n = 360,000) | AID 652163, 2013;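 active means mean inhibition of at least 70% across replicates, with every replicate also reaching that level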
#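 Material: S100A4 monomer protein / Buffer or medium: 50 mM HEPES pH 7.2, 10 mM CaCl2, 100 mM KCl / Times: 5 min incubation before reading / Benchmarks: neutral control DMSO, positive control TFP / Reagent: labelled myosin peptide probe, 5 nM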
# HIV Env fusion: inhibitors of HIV-1 Env-driven cell-cell fusion, primary screen, HeLa-JRFL effector, CEM21 target cells, luciferase; inhibition, % at 12.3 µM; actives 1.1% (n = 360,000); AID 651610, 2012;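 active means mean replicate inhibition score of at least 50 and every replicate individually at or above 50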;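 further: 0% = plate neutral controls and 100% = maraviroc near 300 nM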
# FGF22 binding: binders of human FGF22 protein, primary screen, FGF22 synaptogenesis inhibitor project, biophysical, thermal shift, single point; recombinant FGF22 thermal shift, SYPRO orange fluorescence; percent of sucrose octasulfate shift, DMSO zero; actives 1.5% (n = 340,000); activity (Tm shift, normalised), % at 9.99 µM; Fibroblast growth factor 22 (Homo sapiens), Q9HCT0;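 active means mean Tm shift, scaled 0 neutral to 100 positive control, at about 1.3% or above, every replicate too, limit read from the data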
# * marks the source's active call; other numbers are inactive results; / = no result given; ! = not confirmed by another sample; [ ] = dose if it differs, or a comment. Shown are actives, neighbours in structure and some others; about 2.7% of the full set was active somewhere.
SMILES,E-selectin induc,CFTR F508del cor,S100A4 inh HTS,HIV Env fusion,FGF22 binding
CC(=O)N(C)C[C@@H]1Oc2cc(-c3ccc(F)cc3)ccc2S(=O)(=O)N([C@@H](C)CO)C[C@H]1C,0,-3,8,-28[16.7 µM],-1
O=C(C1CC1)N1CC[C@@H]2[C@H](CO)Nc3ccc(C#Cc4ccc(F)cc4)cc3[C@@H]21,34*,1,/,/,0
Cc1ccc(-c2ccc3c(c2)O[C@H](CN(C)C(=O)Nc2ccc(C(F)(F)F)cc2)[C@H](C)CN([C@@H](C)CO)S3(=O)=O)cc1,-1,8.6*,7,7[16.7 µM],0
CCN(CC)S(=O)(=O)c1cccc(C(=O)c2c(C)cc3ccccn23)c1,/,2,-1,-21,43*
COc1ccc(C(=O)N(CCc2ccccc2)Cc2ccccc2)c(OC)n1,30*,0,-8,12,0
Cc1ccccc1-n1c(=S)[nH]c2nc3c(cc2c1=O)CCCC3,/,0,0,-1,43*
COC(=O)c1cc(F)c(-n2cncn2)c(F)c1,/,-1,-9,/,1
COCC#Cc1cnc2c(c1)C(=O)N([C@H](C)CO)C[C@@H](C)[C@H](CN(C)C)O2,0,2,31,-102[16.7 µM],0
CC(C)C#Cc1cnc2c(c1)C(=O)N([C@@H](C)CO)C[C@@H](C)[C@@H](CN(C)Cc1ccccc1)O2,2,-2,-1,-9[16.7 µM],0
C[C@H]1CN([C@@H](C)CO)C(=O)c2cc(NC(=O)Nc3ccccc3)ccc2O[C@@H]1CN(C)CC1CCCCC1,0,1,3,/,0
C[C@H]1CN([C@@H](C)CO)C(=O)c2cccc(NC(=O)Nc3ccc(F)cc3)c2O[C@@H]1CN(C)C(=O)NC1CCCCC1,69*,2,-46,-22[16.7 µM],-1
O=S(=O)(Nc1cccc(S(=O)(=O)N2CCCC2)c1)c1ccccc1F,/,0,3,-24,0
O=C(C1CCC1)N1CC[C@@H]2[C@H](CO)Nc3ccc(C#Cc4cccc(F)c4)cc3[C@@H]21,31*,-1,-23,/,0
CSc1nc(Cl)cc(Nc2ccccc2N)n1,3,0,30,79*,0
COc1ccc2c3c([nH]c2c1)[C@H](CO)N(C(=O)c1ccc(F)cc1)CC31CN(C(=O)NC(C)C)C1,0,-2,-25,/,0
CNC(=O)N(O)C1N(/N=C/c2ccccc2O)C(=S)SC1(C)C (stereo not given),/,3,-3,-2,-1
COc1ccc2c3c([nH]c2c1)[C@H](CO)N(C(=O)Nc1ccc(F)cc1)CC31CCN(S(=O)(=O)c2ccccc2)CC1,-1,8.8*,/,/,/
C[C@@H]1CN([C@@H](C)CO)C(=O)c2cccc(NS(=O)(=O)c3ccccc3)c2O[C@@H]1CN(C)Cc1ccncc1,0,-2,-4,-17[16.7 µM],0
COc1cc(OC)c(C(=O)OCC(=O)NC2CCCCCCC2)cc1OC,0,2,-4,11,-1
CC1Cc2cc(-c3csc(NC(=O)Cc4cccs4)n3)ccc2N1S(C)(=O)=O (stereo not given),/,/,/,75*,/
Cc1cccc(COCC(Cc2ccccc2)N2CCN(C(=O)c3cccc(Cl)c3)CCC2=O)c1 (stereo not given),0,-1,4,66*,0
Cn1cc(CCNC(=O)CCc2nnc(CCCCc3ccccc3)o2)cn1,/,0,3,1,0
O=C(Nc1ccc(F)cc1)c1ccccc1,/,-1,-1,/,/
CN1C(=O)c2cc(NC(=O)c3cscn3)ccc2OC[C@H]2O[C@H](CC(=O)NCc3ccc(Cl)c(Cl)c3)CC[C@H]21,0,-1,7,68*[16.7 µM],0
COc1ccc(C(=O)N(Cc2ccccc2)Cc2cc3cc4c(cc3[nH]c2=O)OCCO4)cc1,/,/,/,59*,/
SMILES,E-selectin induc,CFTR F508del cor,S100A4 inh HTS,HIV Env fusion,FGF22 binding
COC(=O)c1cc(NC(=O)c2cccs2)ccc1N1CCOCC1,0,2,1,-1,43*
CCSC1=NCCN1S(=O)(=O)c1ccc(Cl)cc1,/,1,18,2,43*
CCn1c(/C=C/N(C)c2ccccc2)[n+](CC)c2ccc(Cl)cc21,/,/,/,70*,/
COc1ccccc1CCNCc1ccc(OC)c(OCc2ccccc2)c1,/,/,/,74*,/
O=C(NNC(=S)Nc1ccccc1)C1CCCCC1,/,0,-1,-10,44*
COc1ccc(Nc2nc(NCc3ccco3)nc(N/N=C/c3ccc(O)cc3)n2)cc1,/,-2,-7,/,1.9*
C[C@@H]1CN([C@H](C)CO)C(=O)c2cc(/C=C/c3ccccc3)cnc2O[C@H]1CN(C)Cc1ccncc1,0,2,4,12[16.7 µM],0
CCS(=O)(=O)Nc1ccc2c(c1)C(=O)N(C)C[C@H](OC)[C@@H](C)CN(C(=O)C1CCC1)[C@H](C)CO2,0,-1,4,61*[16.7 µM],/
C[C@H]1CN([C@@H](C)CO)S(=O)(=O)c2ccc(C#CC3(O)CCCC3)cc2O[C@H]1CN(C)C,-1,1,11,-12[16.7 µM],0
CC(C)NC(=O)N(C)C[C@H]1Oc2ccc(NC(=O)CCCN(C)C)cc2C(=O)N([C@H](C)CO)C[C@H]1C,-12,0,111*,/,0
Cc1ccc2nc(NC(=O)CCn3cccc3)sc2c1,0,2,-3,-37,0
C=CCNC(=O)COC(=O)c1ccc(Sc2nncn2C)c([N+](=O)[O-])c1,/,0,2,6,44*
Nc1nc(Cl)cc(Nc2ccccc2Cl)n1,0,1,-1,-32,0
COc1ccc(S(=O)(=O)Nc2cccc3c2O[C@H](CN(C)C(=O)Nc2c(C)noc2C)[C@H](C)CN([C@@H](C)CO)C3=O)cc1,63*,0,-1,/,0
CCOC(=O)C1(Cc2ccccc2)CCN(Cc2cccc3nccnc23)CC1,/,1,-4,28,44*
